Assay results gathered from unrelated publications.
Protocols differ between the studies behind these lines.
PTGS2: Prostaglandin G/H synthase 2 (PTGS2, Homo sapiens, UniProt P35354)
PIK3CG: Phosphatidylinositol 4,5-bisphosphate 3-kinase catalytic subunit gamma isoform (PIK3CG, Homo sapiens, UniProt P48736)
Inositol-tetrakisphosphate 1-kinase: Inositol-tetrakisphosphate 1-kinase (Homo sapiens, UniProt Q13572)
CHRM3: Muscarinic acetylcholine receptor M3 (CHRM3, Homo sapiens, UniProt P20309)

CC(=NNC(=O)c1cc(-c2ccccc2)n(-c2ccc(S(N)(=O)=O)cc2)n1)c1ccc(Br)cc1 gave an IC50 of 1250 nM (PTGS2; enzyme activity, inhibitor).
For O=C1C(=Nc2ccccc2I)c2ccccc2N1Cc1ccc([N+](=O)[O-])cc1, the IC50 was 1.52 nM (PIK3CG; enzyme activity, inhibitor, ADP detection).
Nc1ncnc2c1ncn2[C@@H]1O[C@H](CO)C[C@H]1O gave an IC50 of 3100 nM (Inositol-tetrakisphosphate 1-kinase; enzyme activity, inhibitor).
NS(=O)(=O)c1ccc(-n2nc(-c3nnc(S)o3)cc2-c2ccccc2)cc1 has an IC50 of 3730 nM (PTGS2; enzyme activity, inhibitor).
For C=CCN1C(=O)C(=Nc2cccc(C)c2)c2ccccc21, the IC50 was 24.3 nM (PIK3CG; enzyme activity, inhibitor, ADP detection).
For FC(F)(F)CN1CC(n2cc(Oc3ccn4nc(Cl)cc4n3)cn2)C1, the IC50 was > 99000 nM (Very long chain fatty acid elongase 7 (Homo sapiens, UniProt A1L3X0); enzyme activity, inhibitor).
CN(C)C(=O)c1cc2cnc(Nc3cccc4c(=O)cc(N5CCOCC5)oc34)nc2n1C1CCCC1 has an IC50 of 1420 nM (PIK3CG; enzyme activity, inhibitor, radiometric).
O=C1C(=Nc2ccccc2I)c2ccccc2N1Cc1cccc(Cl)c1 gave an IC50 of 4.07 nM (PIK3CG; enzyme activity, inhibitor, ADP detection).
For Nc1ncnc2c1ncn2C1CCCC1, the IC50 was 78 nM (Inositol-tetrakisphosphate 1-kinase; enzyme activity, inhibitor, ADP detection).
O=C1C(=Nc2ccccc2I)c2ccccc2N1Cc1ccc(Br)cc1 has an IC50 of 5.8 nM (PIK3CG; enzyme activity, inhibitor, ADP detection).
With CC(C)N(CCC(=O)c1ccc2ccccc2c1)Cc1ccccc1 the IC50 was < 10000 nM (Retinal dehydrogenase 2 (ALDH1A2, Homo sapiens, UniProt O94788); enzyme activity, inhibitor, fluorescence; 15 min, pH 7.5).
For COc1ccc(-c2oc3cc(Nc4ncc5cc(C(=O)N(C)C)n(C6CCCC6)c5n4)ccc3c(=O)c2F)cc1, the IC50 was > 10000 nM (PIK3CG; enzyme activity, inhibitor, radiometric).
O=C(CCNC(=O)CNC(=O)CC(c1ccccc1)(c1ccccc1)c1ccccc1)NC[C@H]1CCCN(Cc2ccc(F)cc2)C1 gave an IC50 of 400 nM (CHRM3; ligand displacement, radioligand; cell membranes).
For Cc1ccc(CN2C(=O)C(=Nc3c(C(C)C)cccc3C(C)C)c3ccccc32)cc1, the IC50 was 18.6 nM (PIK3CG; enzyme activity, inhibitor, ADP detection).
With NS(=O)(=O)c1ccc(-n2nc(C(=O)NN=Cc3ccc(O)cc3)cc2-c2ccccc2)cc1 the IC50 was 1420 nM (PTGS2; enzyme activity, inhibitor).
For CN(C)C(=O)c1cc2cnc(Nc3ccc(-c4cccc5c(=O)cc(N6CCOCC6)oc45)c(F)c3)nc2n1C1CCCC1, the IC50 was > 10000 nM (PIK3CG; enzyme activity, inhibitor, radiometric).
For Nc1ncnc2c1cnn2C1CCCCC1, the IC50 was 440 nM (Inositol-tetrakisphosphate 1-kinase; enzyme activity, inhibitor, ADP detection).
O=C1Nc2ccccc2/C1=N/c1ccccc1Br gave an IC50 of 176 nM (PIK3CG; enzyme activity, inhibitor, ADP detection).
For CN(C)C(=O)c1cc2cnc(Nc3ccc(-c4cccc5c(=O)cc(N6CCOCC6)oc45)cc3)nc2n1C1CCCC1, the IC50 was > 10000 nM (PIK3CG; enzyme activity, inhibitor, radiometric).
Nc1ncnc2c1ncn2C1CCCO1 (stereo not drawn) has an IC50 of 920 nM (Inositol-tetrakisphosphate 1-kinase; enzyme activity, inhibitor, ADP detection).
CC(C)c1cccc(C(C)C)c1N=C1C(=O)N(Cc2ccccc2)c2ccccc21 has an IC50 of 1.68 nM (PIK3CG; enzyme activity, inhibitor, ADP detection).
C=CC(=O)N1CCN(c2nc(=O)n(-c3c(C)ccnc3C(C)C)c3nc(-c4c(O)cccc4F)c(F)cc23)[C@@H](C)C1 has an IC50 of 57.2 nM (GTPase NRas (NRAS, Homo sapiens, UniProt P01111, C181S/C186S/G12C); enzyme activity, inhibitor).
The IC50 of CN(C)C(=O)c1cc2cnc(Nc3cncc(-c4ccc5c(=O)cc(N6CCOCC6)oc5c4)c3)nc2n1C1CCCC1 is reported as 1200 nM (PIK3CG; enzyme activity, inhibitor, radiometric).
O=C(CCNC(=O)CNC(=O)CC(c1ccccc1)(c1ccccc1)c1ccccc1)NC[C@@H]1CCCN(Cc2cccnc2F)C1 has an IC50 of 3800 nM (CHRM3; ligand displacement, radioligand; cell membranes).
